Data reported in ChEMBL document CHEMBL4351031, “The development of 2-acetylphenol-donepezil hybrids as multifunctional agents for the treatment of Alzheimer's disease” (Bioorg Med Chem Lett, 2019).
The source made the active and inactive calls. The rule behind the calls is not given here.

Legend:
[1] = target: Acetylcholinesterase (Electrophorus electricus, UniProt O42275); experiment: Inhibition of electric eel AChE using acetylthiocholine iodide incubated for 15 mins as substrate by Ellman's method
Sequence of Acetylcholinesterase (O42275 whole entry): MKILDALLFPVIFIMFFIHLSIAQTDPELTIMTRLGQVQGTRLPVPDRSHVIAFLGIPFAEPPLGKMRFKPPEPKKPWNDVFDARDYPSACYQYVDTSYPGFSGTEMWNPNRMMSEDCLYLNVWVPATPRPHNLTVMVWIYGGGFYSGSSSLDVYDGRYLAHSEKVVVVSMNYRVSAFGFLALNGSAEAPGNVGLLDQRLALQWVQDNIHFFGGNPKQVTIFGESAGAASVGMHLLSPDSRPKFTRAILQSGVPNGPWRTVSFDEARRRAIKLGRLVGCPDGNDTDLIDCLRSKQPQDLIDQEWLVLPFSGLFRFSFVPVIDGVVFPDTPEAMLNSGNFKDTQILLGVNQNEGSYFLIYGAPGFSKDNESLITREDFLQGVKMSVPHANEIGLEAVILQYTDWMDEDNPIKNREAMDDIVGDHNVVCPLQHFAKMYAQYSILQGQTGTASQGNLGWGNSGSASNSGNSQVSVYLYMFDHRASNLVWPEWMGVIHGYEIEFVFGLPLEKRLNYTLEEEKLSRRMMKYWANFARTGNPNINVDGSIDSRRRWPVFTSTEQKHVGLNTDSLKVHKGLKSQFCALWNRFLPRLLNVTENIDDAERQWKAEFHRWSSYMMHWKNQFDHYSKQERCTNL

[2] = target: Cholinesterase (Equus caballus) (UniProt P81908); experiment: Inhibition of equine serum BuChE using S-butyrylthiocholine chloride as substrate at 50 uM incubated for 15 mins by Ellman's method relative to control
Sequence of Cholinesterase (Equus caballus) (P81908 whole entry): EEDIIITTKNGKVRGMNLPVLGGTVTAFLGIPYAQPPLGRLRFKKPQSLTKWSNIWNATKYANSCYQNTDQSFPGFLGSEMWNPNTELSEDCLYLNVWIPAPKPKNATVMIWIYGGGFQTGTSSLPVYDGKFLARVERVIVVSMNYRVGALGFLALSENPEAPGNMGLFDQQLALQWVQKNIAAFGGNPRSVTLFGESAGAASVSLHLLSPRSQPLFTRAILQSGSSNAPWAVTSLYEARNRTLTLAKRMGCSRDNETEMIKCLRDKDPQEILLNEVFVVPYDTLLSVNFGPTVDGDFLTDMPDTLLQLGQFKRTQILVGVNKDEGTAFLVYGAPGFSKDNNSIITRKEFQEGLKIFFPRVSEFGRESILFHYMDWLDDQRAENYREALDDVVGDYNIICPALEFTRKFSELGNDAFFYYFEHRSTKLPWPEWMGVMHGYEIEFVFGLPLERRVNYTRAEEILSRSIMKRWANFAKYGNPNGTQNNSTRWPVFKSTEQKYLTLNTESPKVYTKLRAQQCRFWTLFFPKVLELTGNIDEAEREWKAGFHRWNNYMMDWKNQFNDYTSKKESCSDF

[3] = target: T1, Amine oxidase [flavin-containing] B (Homo sapiens, UniProt P27338); experiment: Inhibition of human recombinant MAO-B using kynuramine as substrate measured after 30 mins by fluorimetric assay
T1 sequence (P27338 whole entry): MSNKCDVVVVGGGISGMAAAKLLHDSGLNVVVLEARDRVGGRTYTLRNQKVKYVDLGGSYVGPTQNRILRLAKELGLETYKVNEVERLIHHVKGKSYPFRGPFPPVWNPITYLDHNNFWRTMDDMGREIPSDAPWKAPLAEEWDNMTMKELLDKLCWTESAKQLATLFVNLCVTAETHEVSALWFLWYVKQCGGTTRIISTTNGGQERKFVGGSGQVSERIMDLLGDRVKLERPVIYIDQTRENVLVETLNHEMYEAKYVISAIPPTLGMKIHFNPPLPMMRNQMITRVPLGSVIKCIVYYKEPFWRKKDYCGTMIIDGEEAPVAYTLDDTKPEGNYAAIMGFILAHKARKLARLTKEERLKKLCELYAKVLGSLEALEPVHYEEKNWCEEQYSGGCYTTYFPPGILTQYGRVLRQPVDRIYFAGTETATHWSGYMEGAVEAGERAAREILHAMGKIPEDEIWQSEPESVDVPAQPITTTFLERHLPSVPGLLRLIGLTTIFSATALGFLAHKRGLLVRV

[4] = target: T2, MAO-A (Homo sapiens, UniProt P21397); experiment: Inhibition of human recombinant MAO-A using kynuramine as substrate at 10 uM measured after 30 mins by fluorimetric assay relative to control; conditions: probe kynuramine
T2 sequence (P21397 whole entry): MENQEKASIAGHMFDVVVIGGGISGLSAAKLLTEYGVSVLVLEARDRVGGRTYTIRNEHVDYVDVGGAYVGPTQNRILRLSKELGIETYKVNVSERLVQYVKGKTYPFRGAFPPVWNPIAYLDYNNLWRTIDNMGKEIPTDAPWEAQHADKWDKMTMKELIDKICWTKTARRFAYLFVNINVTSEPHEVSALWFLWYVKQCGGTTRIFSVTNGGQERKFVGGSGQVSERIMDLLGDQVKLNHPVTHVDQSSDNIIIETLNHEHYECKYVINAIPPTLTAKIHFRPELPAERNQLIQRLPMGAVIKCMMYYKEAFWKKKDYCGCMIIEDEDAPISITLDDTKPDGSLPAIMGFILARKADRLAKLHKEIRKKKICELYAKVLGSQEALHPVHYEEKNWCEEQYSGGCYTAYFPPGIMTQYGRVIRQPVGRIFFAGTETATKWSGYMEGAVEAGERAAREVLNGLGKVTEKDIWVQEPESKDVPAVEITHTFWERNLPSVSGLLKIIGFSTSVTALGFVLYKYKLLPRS

[5] = target: Cholinesterase (Equus caballus, UniProt P81908); experiment: Inhibition of equine serum BuChE using S-butyrylthiocholine chloride as substrate incubated for 15 mins by Ellman's method
Sequence of Cholinesterase (P81908 whole entry): as the sequence (P81908 whole entry) above
How it was run: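 Modified Ellman method using equine serum BuChE. […] Values are the mean of three independent experiments, each run in triplicate, with SD.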

[6] = Selectivity index, ratio of IC50 for equine serum BuChE using S-butyrylthiocholine chloride as substrate to IC50 for electric eel AChE using acetylthiocholine iodide as substrate by Ellman's method
How it was run: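 Selectivity index is IC50(eqBuChE)/IC50(EeAChE). Both IC50s come from the modified Ellman method, using Electrophorus electricus AChE and equine serum BuChE. Each IC50 is the mean of three independent experiments, each run in triplicate.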

[7] = Metal chelating activity assessed as Al3+-compound complex formation at 37.5 uM measured after 30 mins in presence of 37.5 uM AlCl3 by UV-vis spectrophotometric analysis
[8] = Metal chelating activity assessed as mole fraction of the compound required for Cu2+ -compound complex formation at stoichiometry ratio of 1:1 at 37.5 uM measured after 30 mins in presence of 3.75 to 93.75 uM CuCl2 by UV-vis spectrophotometric analysis
How it was run: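 Cu2+ complex stoichiometry determined by the molar ratio method. Ascending amounts of CuCl2 were added to the test compound, at a final concentration of 37.5 μM. Absorbance was plotted against mole fraction, and the stoichiometry was taken from the intersection of two fitted straight lines. The final Cu2+ concentration started at 3.75 μM.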

[9] = Metal chelating activity assessed as Cu2+-compound complex formation measured as red shift in absorption spectra at 37.5 uM measured after 30 mins in presence of 37.5 uM CuCl2 by UV-vis spectrophotometric analysis
[10] = Metal chelating activity assessed as Fe2+-compound complex formation at 37.5 uM measured after 30 mins in presence of 37.5 uM FeSO4 by UV-vis spectrophotometric analysis
[11] = Metal chelating activity assessed as Zn2+-compound complex formation at 37.5 uM measured after 30 mins in presence of 37.5 uM ZnCl2 by UV-vis spectrophotometric analysis
[12] = Permeability of the compound at 100 ug/ml measured after compound dilution in PBS/EtOH buffer (70:30) by PAMPA-BBB assay
[13] = target: Acetylcholinesterase (Electrophorus electricus) (UniProt O42275); experiment: Mixed inhibition of electric eel AChE at 1.5 to 6 uM preincubated with enzyme for 15 mins followed by substrate addition using acetylthiocholine iodide as substrate by double reciprocal Lineweaver-Burk plot analysis
Sequence of Acetylcholinesterase (Electrophorus electricus) (O42275 24-633 limits assumed): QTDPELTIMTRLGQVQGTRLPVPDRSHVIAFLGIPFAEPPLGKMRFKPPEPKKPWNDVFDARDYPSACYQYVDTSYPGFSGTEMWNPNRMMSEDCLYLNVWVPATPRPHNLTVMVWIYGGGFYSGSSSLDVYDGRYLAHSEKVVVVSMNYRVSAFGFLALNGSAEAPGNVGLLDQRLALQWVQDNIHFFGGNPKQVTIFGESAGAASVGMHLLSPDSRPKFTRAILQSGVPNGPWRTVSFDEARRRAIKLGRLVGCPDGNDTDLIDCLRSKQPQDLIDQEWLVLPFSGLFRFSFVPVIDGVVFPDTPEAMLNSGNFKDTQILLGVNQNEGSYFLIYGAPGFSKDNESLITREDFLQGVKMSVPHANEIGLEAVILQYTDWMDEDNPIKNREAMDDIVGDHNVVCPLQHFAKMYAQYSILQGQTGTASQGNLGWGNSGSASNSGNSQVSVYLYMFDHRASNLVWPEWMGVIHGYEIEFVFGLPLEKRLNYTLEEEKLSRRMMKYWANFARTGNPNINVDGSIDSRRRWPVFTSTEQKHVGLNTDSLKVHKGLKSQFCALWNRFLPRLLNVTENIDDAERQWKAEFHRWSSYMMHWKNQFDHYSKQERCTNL

[14] = target: T3, Amine oxidase [flavin-containing] A (Homo sapiens, UniProt P21397); experiment: Inhibition of human recombinant MAO-A using kynuramine as substrate measured after 30 mins by fluorimetric assay
T3 sequence (P21397 whole entry): T2 sequence (P21397 whole entry)
How it was run: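 Recombinant human MAO-A inhibition measured by a fluorimetric assay. Each value is the mean of three independent experiments, each run in triplicate, with SD reported.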

Structure (SMILES) | IC50 [1] [µM] | inhibition [2] [%] | IC50 [3] [µM] | inhibition at 0.5 h, 10 µM [4] [%] | IC50 [5] [µM] | Ratio IC50 [6] | other results
CCN(CC)CCCCCCOc1ccc(C(C)=O)c(O)c1 | 16.3 | < 5 | 22.1 | < 10 | – | – | –
CCN(CCOc1ccc(C(C)=O)c(O)c1)Cc1ccccc1 | 18.9 | < 5 | 13.8 | < 10 | – | – | –
CC(=O)c1ccc(OCCCCCCCCCCCCN2CCC(Cc3ccccc3)CC2)cc1O | 9.5 | < 5 | 25.8 | < 10 | – | – | –
CC(=O)c1ccc(OCCCCCCCCCN2CCC(Cc3ccccc3)CC2)cc1O | 8.5 | < 5 | 27.9 | < 10 | – | – | –
COc1cc2c(cc1OC)CN(CCCCOc1ccc(C(C)=O)c(O)c1)CC2 | 15.9 | – | 15.7 | < 10 | 56.4 | 3.5 | –
CC(=O)c1ccc(OCCCCCCCCCCN2CCC(Cc3ccccc3)CC2)cc1O | 9.2 | 13.8 | 21.6 | < 10 | – | – | –
COc1cc2c(cc1OC)CN(CCCOc1ccc(C(C)=O)c(O)c1)CC2 | 10.1 | – | 13.8 | 8.1 | 57.9 | 5.7 | –
CCN(CCCOc1ccc(C(C)=O)c(O)c1)Cc1ccccc1 | 7.2 | – | 14.9 | < 10 | 18.7 | 2.6 | –
CC(=O)c1ccc(OCCCCCN2CCc3ccccc3C2)cc1O | 7.5 | < 5 | 15.2 | < 10 | – | – | –
CC(=O)c1ccc(OCCCCCCCCCCN2CCC(c3ccccc3)CC2)cc1O | 18.4 | 0.8 | 14.2 | < 10 | – | – | –
CCN(CCCCCOc1ccc(C(C)=O)c(O)c1)Cc1ccccc1 | 5.2 | – | 29.8 | < 10 | 37.2 | 7.1 | –
CCN(CC)CCCOc1ccc(C(C)=O)c(O)c1 | 26.7 | < 5 | 16.1 | < 10 | – | – | –
CC(=O)c1ccc(OCCCCN2CCc3ccccc3C2)cc1O | 5.9 | – | 12.8 | 6.3 | 47.5 | 8.1 | –
CC(=O)c1ccc(OCCCN2CCC(Cc3ccccc3)CC2)cc1O | 11.7 | – | 18.7 | < 10 | 63.1 | 5.4 | –
CC(=O)c1ccc(OCCN2CCC(Cc3ccccc3)CC2)cc1O | 16.5 | < 5 | 22.8 | < 10 | – | – | –
CCN(CC)CCCCOc1ccc(C(C)=O)c(O)c1 | 20.9 | < 5 | 22.2 | < 10 | – | – | –
CCN(CCCCOc1ccc(C(C)=O)c(O)c1)Cc1ccccc1 | 2.9 | – | 16.6 | < 10 | 34.6 | 11.9 | Activity [7]: inactive; Ratio (mole fraction) [8]: 0.97; Activity [9]: Active; Activity [10]: inactive; Activity [11]: inactive; Papp at 100 ug/ml [12]: 15.1 ×10⁻⁶ cm/s; inhibition [13]: Active
CC(=O)c1ccc(OCCCCCCCCCN2CCc3ccccc3C2)cc1O | 11.6 | < 5 | 19.4 | < 10 | – | – | –
CC(=O)c1ccc(OCCCCCN2CCC(Cc3ccccc3)CC2)cc1O | 8.2 | < 5 | 20.8 | < 10 | – | – | –
CC(=O)c1ccc(OCCCCCCN2CCc3ccccc3C2)cc1O | 9.2 | – | 26.9 | – | 32.6 | 3.5 | IC50 [14]: 21.2 µM
CC(=O)c1ccc(OCCCN2CCC(c3ccccc3)CC2)cc1O | 13.4 | – | 19.8 | – | 29.4 | 2.2 | IC50 [14]: 24.7 µM
CC(=O)c1ccc(OCCCN2CCc3ccccc3C2)cc1O | 8.9 | < 5 | 16.7 | < 10 | – | – | –
CC(=O)c1ccc(OCCCCCCCCCN2CCN(Cc3ccccc3)CC2)cc1O | 6.7 | – | 21.6 | – | 19.8 | 2.9 | IC50 [14]: 19.7 µM
CC(=O)c1ccc(OCCN2CCN(Cc3ccccc3)CC2)cc1O | 6.6 | 11.2 | 10.2 | – | – | – | IC50 [14]: 26.1 µM; Papp at 100 ug/ml [12]: 17.4 ×10⁻⁶ cm/s
CC(=O)c1ccc(OCCCCCCN2CCC(Cc3ccccc3)CC2)cc1O | 7.1 | – | 15.8 | – | 66.9 | 9.4 | IC50 [14]: 22.1 µM
CCN(CCCCCCCCCCCCOc1ccc(C(C)=O)c(O)c1)Cc1ccccc1 | 7.7 | – | 33.1 | < 10 | 38.9 | 5 | –
CC(=O)c1ccc(OCCCCN2CCC(Cc3ccccc3)CC2)cc1O | 8.9 | < 5 | 13.5 | < 10 | – | – | –
CCN(CCCCCCCCCCOc1ccc(C(C)=O)c(O)c1)Cc1ccccc1 | 6.5 | – | 23.4 | < 10 | 50.7 | 7.8 | –
CC(=O)c1ccc(OCCCCCCCCCCN2CCN(Cc3ccccc3)CC2)cc1O | 6.9 | 15.1 | 17.3 | – | – | – | IC50 [14]: 19.8 µM
CCN(CC)CCOc1ccc(C(C)=O)c(O)c1 | 35.2 | < 5 | 11.7 | < 10 | – | – | –
